Measurements reported in ChEMBL document CHEMBL4680306, “The 3-D conformational shape of N-naphthyl-cyclopenta[d]pyrimidines affects their potency as microtubule targeting agents and their antitumor activity” (Bioorg Med Chem, 2021).
pEC50, pIC50: −log10 of the molar value. Calls of active or inactive are those of the source. The calls are words filed in the database; no cut-off is given here.

What was measured:
[1] = Antiproliferative activity against human SK-OV-3 MDR-1-6/6 cells expressing Pgp assessed as decrease in cell growth measured after 48 hrs by SRB method; format: functional; conditions: SK-OV-3, 48 h
[2] = Relative resistance, ratio of IC50 for antiproliferative activity against human SK-OV-3 MDR-1-6/6 cells expressing Pgp to IC50 antiproliferative activity against human SK-OV-3 cells; format: functional
[3] = Induction of microtubule depolymerisation in rat A-10 cell line measured after 18 hrs by indirect immunofluorescence method; conditions: a10
Outline: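 Rat A-10 cells, chosen because they arrest in interphase without significant mitotic accumulation, were exposed to compounds for 18 h. Cellular microtubules were then visualized by indirect immunofluorescence. EC50 values come from at least three independent experiments.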

HeLa = assay: Antiproliferative activity against human HeLa cells assessed as decrease in cell growth measured after 48 hrs by SRB method; format: functional, cell-based
[4] = Relative resistance, ratio of IC50 for inhibition of beta3 Tubulin (unknown origin) expressed in human HeLa cell line assessed as inhibition of cell proliferation to IC50 antiproliferative activity against human HeLa cells
MDA-MB-435 [5] = assay: Antiproliferative activity against human MDA-MB-435 cell line assessed as inhibition of cell proliferation measured after 48 hrs by SRB assay; format: functional, cell-based; conditions: MDA-MB-435, 48 h
Outline: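 MDA-MB-435 melanoma cells were assessed by sulforhodamine B assay. IC50 is the mean ± SD of at least three independent experiments, each run in triplicate.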

SK-OV-3 [6] = assay: Antiproliferative activity against human SK-OV-3 cells assessed as decrease in cell growth measured after 48 hrs by SRB method; format: functional, cell-based; conditions: SK-OV-3, 48 h
U-251 [7] = assay: Antitumour activity against human U251 cells xenografted in NCr athymic nude nu/nu mouse assessed as decrease in tumour growth at 50 mg/kg once in a week; format: functional, organism-based
U-251 [8] = assay: Cytotoxicity against human U251 cell line assessed as inhibition of cell growth after 48 hrs by SRB assay; format: functional, cell-based; conditions: U-251, 48 h
Bos taurus = organism: Bos taurus; assay: Inhibition of [3H]colchicine binding to bovine tubulin at 5 uM measured after 10 mins by scintillation counting
Outline: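 Purified bovine brain tubulin at 1.0 µM was mixed with 5.0 µM [3H]colchicine and inhibitor, plus components that stabilize colchicine binding, in 5% DMSO; tubulin was added last, on ice. Binding ran 10 min at 37 °C and was stopped with ice water. Mixtures were filtered through stacked DEAE-cellulose filters, and bound radiolabel was measured by scintillation counting.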

[9] = Inhibition of bovine tubulin polymerization assessed as reduction in extent of assembly preincubated for 15 mins followed by addition of reaction mixture measured after 20 mins by turbidimetric assay; parameters: species or system Bos taurus
Outline: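 After chilling, GTP was added (0.4 mM final). Turbidity at 350 nm was read after a jump from 0 °C to 30 °C.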

PC-3 = assay: Cytotoxicity against human PC-3 cells assessed as inhibition of cell growth measured after 48 hrs by SRB assay; format: functional
KM12 = assay: Cytotoxicity against human KM12 cells assessed as inhibition of cell growth measured after 48 hrs by SRB assay; format: functional
COLO 205 = assay: Cytotoxicity against human COLO 205 cells assessed as inhibition of cell growth measured after 48 hrs by SRB assay; format: functional
A498 = assay: Cytotoxicity against human A498 cells assessed as inhibition of cell growth measured after 48 hrs by SRB assay; format: functional
HOP-62 = assay: Cytotoxicity against human HOP-62 cells assessed as inhibition of cell growth measured after 48 hrs by SRB assay; format: functional
K562 = assay: Cytotoxicity against human K562 cells assessed as inhibition of cell growth measured after 48 hrs by SRB assay; format: functional
SNB-19 = assay: Cytotoxicity against human SNB-19 cells assessed as inhibition of cell growth measured after 48 hrs by SRB assay; format: functional
OVCAR-3 = assay: Cytotoxicity against human OVCAR-3 cells assessed as inhibition of cell growth measured after 48 hrs by SRB assay; format: functional
U-251 [10] = assay: Cytotoxicity against human U-251 cells assessed as inhibition of cell growth measured after 48 hrs by SRB assay; format: functional
NCI-H460 = assay: Cytotoxicity against human NCI-H460 cells assessed as inhibition of cell growth measured after 48 hrs by SRB assay; format: functional
Malme-3M = assay: Cytotoxicity against human Malme-3M cells assessed as inhibition of cell growth measured after 48 hrs by SRB assay; format: functional
OVCAR-8 = assay: Cytotoxicity against human OVCAR-8 cells assessed as inhibition of cell growth measured after 48 hrs by SRB assay; format: functional
HCT-116 = assay: Cytotoxicity against human HCT-116 cells assessed as inhibition of cell growth measured after 48 hrs by SRB assay; format: functional
SK-OV-3 [11] = assay: Cytotoxicity against human SK-OV-3 cells assessed as inhibition of cell growth measured after 48 hrs by SRB assay; format: functional
SNB-75 = assay: Cytotoxicity against human SNB-75 cells assessed as inhibition of cell growth measured after 48 hrs by SRB assay; format: functional
SF-539 = assay: Cytotoxicity against human SF-539 cells assessed as inhibition of cell growth measured after 48 hrs by SRB assay; format: functional
CCRF-CEM = assay: Cytotoxicity against human CCRF-CEM cells assessed as inhibition of cell growth measured after 48 hrs by SRB assay; format: functional
HL-60(TB) = assay: Cytotoxicity against human HL-60(TB) cells assessed as inhibition of cell growth measured after 48 hrs by SRB assay; format: functional
OVCAR-5 = assay: Cytotoxicity against human OVCAR-5 cells assessed as inhibition of cell growth measured after 48 hrs by SRB assay; format: functional
EKVX = assay: Cytotoxicity against human EKVX cells assessed as inhibition of cell growth measured after 48 hrs by SRB assay; format: functional
HT-29 = assay: Cytotoxicity against human HT-29 cells assessed as inhibition of cell growth measured after 48 hrs by SRB assay; format: functional
M14 = assay: Cytotoxicity against human M14 cells assessed as inhibition of cell growth measured after 48 hrs by SRB assay; format: functional
BT-549 = assay: Cytotoxicity against human BT-549 cells assessed as inhibition of cell growth measured after 48 hrs by SRB assay; format: functional
MCF7 = assay: Cytotoxicity against human MCF7 cells assessed as inhibition of cell growth measured after 48 hrs by SRB assay; format: functional
786-0 = assay: Cytotoxicity against human 786-0 cells assessed as inhibition of cell growth measured after 48 hrs by SRB assay; format: functional
IGROV-1 = assay: Cytotoxicity against human IGROV-1 cells assessed as inhibition of cell growth measured after 48 hrs by SRB assay; format: functional
UACC-62 = assay: Cytotoxicity against human UACC-62 cells assessed as inhibition of cell growth measured after 48 hrs by SRB assay; format: functional
SN12C = assay: Cytotoxicity against human SN12C cells assessed as inhibition of cell growth measured after 48 hrs by SRB assay; format: functional
SW-620 = assay: Cytotoxicity against human SW-620 cells assessed as inhibition of cell growth measured after 48 hrs by SRB assay; format: functional
MDA-MB-435 [12] = assay: Cytotoxicity against human MDA-MB-435 cells assessed as inhibition of cell growth measured after 48 hrs by SRB assay; format: functional
NCI-H226 = assay: Cytotoxicity against human NCI-H226 cells assessed as inhibition of cell growth measured after 48 hrs by SRB assay; format: functional
HCC 2998 = assay: Cytotoxicity against human HCC 2998 cells assessed as inhibition of cell growth measured after 48 hrs by SRB assay; format: functional
[13] = Cytotoxicity against human SK-MEL-5 cells assessed as inhibition of cell growth measured after 48 hrs by SRB assay; format: functional
LOX IMVI = assay: Cytotoxicity against human LOX IMVI cells assessed as inhibition of cell growth measured after 48 hrs by SRB assay; format: functional
SF-268 = assay: Cytotoxicity against human SF-268 cells assessed as inhibition of cell growth measured after 48 hrs by SRB assay; format: functional
T47D = assay: Cytotoxicity against human T47D cells assessed as inhibition of cell growth measured after 48 hrs by SRB assay; format: functional
SF-295 = assay: Cytotoxicity against human SF-295 cells assessed as inhibition of cell growth measured after 48 hrs by SRB assay; format: functional
SR = assay: Cytotoxicity against human SR cells assessed as inhibition of cell growth measured after 48 hrs by SRB assay; format: functional
DU-145 = assay: Cytotoxicity against human DU-145 cells assessed as inhibition of cell growth measured after 48 hrs by SRB assay; format: functional
SK-MEL-2 = assay: Cytotoxicity against human SK-MEL-2 cells assessed as inhibition of cell growth measured after 48 hrs by SRB assay; format: functional
A549 = assay: Cytotoxicity against human A549 cells assessed as inhibition of cell growth measured after 48 hrs by SRB assay; format: functional
Hs-578T = assay: Cytotoxicity against human Hs-578T cells assessed as inhibition of cell growth measured after 48 hrs by SRB assay; format: functional
SK-MEL-28 = assay: Cytotoxicity against human SK-MEL-28 cells assessed as inhibition of cell growth measured after 48 hrs by SRB assay; format: functional
NCI-H23 = assay: Cytotoxicity against human NCI-H23 cells assessed as inhibition of cell growth measured after 48 hrs by SRB assay; format: functional
OVCAR-4 = assay: Cytotoxicity against human OVCAR-4 cells assessed as inhibition of cell growth measured after 48 hrs by SRB assay; format: functional
NCI/ADR-RES = assay: Cytotoxicity against human NCI/ADR-RES cells assessed as inhibition of cell growth measured after 48 hrs by SRB assay; format: functional
HOP-92 = assay: Cytotoxicity against human HOP-92 cells assessed as inhibition of cell growth measured after 48 hrs by SRB assay; format: functional
MOLT-4 = assay: Cytotoxicity against human MOLT-4 cells assessed as inhibition of cell growth measured after 48 hrs by SRB assay; format: functional

## COc1cccc2cc(N(C)c3nc(N)nc4c3CCC4)ccc12
[1]
  pIC50: 7.71
[2]
  Ratio IC50: 1.3
[3]
  pEC50: 7.59
HeLa
  pIC50: 7.90
[4]
  Ratio IC50: 0.8
MDA-MB-435 [5]
  pIC50: 8.06
SK-OV-3 [6]
  pIC50: 7.83

## Cn1nnc2c(C(N)=O)ncn2c1=O
U-251 [7]
  inhibition: Active

## COc1ccc(N(C)c2nc(C)nc3c2CCC3)c2ccccc12
[1]
  pIC50: 6.40
U-251 [8]
  pIC50: 7.45
Bos taurus
  inhibition: 72%
[2]
  Ratio IC50: 1.2
[3]
  pEC50: 6.30
HeLa
  pIC50: 6.60
[4]
  Ratio IC50: 0.7
MDA-MB-435 [5]
  pIC50: 6.64
[9]
  pIC50: 5.85
SK-OV-3 [6]
  pIC50: 6.48

## COc1ccc2c(N(C)c3ncnc4c3CCC4)cccc2c1
U-251 [8]
  pIC50: 6.88
[3]
  pEC50: < 5.00
[9]
  pIC50: < 4.70

## CC(=O)O[C@H]1C(=O)[C@@]2(C)[C@H]([C@H](OC(=O)c3ccccc3)[C@]3(O)C[C@H](OC(=O)[C@H](O)[C@@H](NC(=O)c4ccccc4)c4ccccc4)C(C)=C1C3(C)C)[C@]1(OC(C)=O)CO[C@@H]1C[C@@H]2O [PACLITAXEL]
PC-3
  GI50: 6.3 nM
KM12
  GI50: 5 nM
COLO 205
  GI50: 7.9 nM
A498
  GI50: 7.9 nM
HOP-62
  GI50: 19 nM
K562
  GI50: 6.3 nM
SNB-19
  GI50: 10 nM
OVCAR-3
  GI50: 4 nM
U-251 [10]
  GI50: 6.3 nM
NCI-H460
  GI50: 6.3 nM
Malme-3M
  GI50: 50 nM
OVCAR-8
  GI50: 7.9 nM
HCT-116
  GI50: 4 nM
SK-OV-3 [11]
  GI50: 6.3 nM
SNB-75
  GI50: 7.9 nM
SF-539
  GI50: 5 nM
CCRF-CEM
  GI50: 5 nM
HL-60(TB)
  GI50: 4 nM
OVCAR-5
  GI50: 7.9 nM
EKVX
  GI50: 79 nM
HT-29
  GI50: 5 nM
M14
  GI50: 5 nM
BT-549
  GI50: 4 nM
MCF7
  GI50: 4 nM
786-0
  GI50: 39 nM
IGROV-1
  GI50: 6.3 nM
UACC-62
  GI50: 5 nM
SN12C
  GI50: 6.3 nM
SW-620
  GI50: 4 nM
MDA-MB-435 [12]
  GI50: 4 nM
NCI-H226
  GI50: 3.9 nM
HCC 2998
  GI50: 1 nM
[13]
  GI50: 5 nM
LOX IMVI
  GI50: 5 nM
SF-268
  GI50: 5 nM
T47D
  GI50: 12.5 nM
SF-295
  GI50: 25 nM
SR
  GI50: 6.3 nM
DU-145
  GI50: 6.3 nM
SK-MEL-2
  GI50: 400 nM
A549
  GI50: 6.3 nM
Hs-578T
  GI50: 5 nM
SK-MEL-28
  GI50: 400 nM
NCI-H23
  GI50: 6.3 nM
OVCAR-4
  GI50: 630 nM
NCI/ADR-RES
  GI50: 630 nM
HOP-92
  GI50: 25 nM
MOLT-4
  GI50: 5 nM

## COc1ccc2c(N(C)c3nc(C)nc4c3CCC4)cccc2c1
U-251 [8]
  pIC50: 7.05
[3]
  pEC50: < 5.00
[9]
  pIC50: < 4.70
